# Assay results pooled from the literature.
# Each line is one published result; the experiments were not run side by side.
# Target: Cyclin-dependent kinase 5 (CDK5, Homo sapiens, UniProt Q00535)
Structure (SMILES),read-out,technique,concentration,remaining binding [%]
Nc1ncc2c(n1)-c1c([nH]c3ccc(C#CC4CC4)cc13)CCCC2,binding,competition with immobilised ligand,1 µM,96
CC1=C(C#N)C(c2ccc3c(c2)c(NC(=O)c2ccccc2C)nn3C)C(C#N)=C(C)N1,cell-free assay,competition with immobilised ligand,1 µM,87
CN(C)c1nccc(-c2cnc3ncccn23)n1,binding,,1 µM,91
FC(F)(F)Oc1cccc(-c2cnc3ccc(-c4ccncc4)nn23)c1,cell-free assay,competition with immobilised ligand,5 µM,93
CN(C)c1ncc(F)c(-c2cnn3ncccc23)n1,binding,,1 µM,82
O=C(c1ccc(Nc2ncc(Cl)c(-c3cc4ccccc4s3)n2)cc1)N1CCC(N2CCCC2)CC1,binding,competition with immobilised ligand,1 µM,42
Cn1cc(Cl)c2c(Oc3c(F)cc(Nc4cc(Cl)nc(N)n4)cc3F)ccnc21,cell-free assay,competition with immobilised ligand,0.1 µM,100
O=C(NCCCN1CCOCC1)c1ccc(Nc2nccc(-c3cc4ccccc4s3)n2)cc1,binding,competition with immobilised ligand,1 µM,84
CSc1cccnc1N1CCN(Cc2nc3ccccc3[nH]2)CC1,cell-free assay,competition with immobilised ligand,1 µM,99
c1cnn2ncc(-c3ccnc(N4CCC45COC5)n3)c2c1,binding,,1 µM,99
CCCCN(CCCC)C(=O)CN1C[C@@H](c2cc(OC)c3c(c2)OCO3)[C@H](C(=O)O)[C@H]1CC(C)(C)CCC,cell-free assay,competition with immobilised ligand,1 µM,97.7
COc1ncc2cc3ccccc3nc2c1C#N,cell-free assay,competition with immobilised ligand,5 µM,100
C[C@@H]1CCN(c2nccc(-c3cnn4ncccc34)n2)C1,binding,,1 µM,100
O=c1nc(-c2ccccn2)sc2ccccc12,binding,competition with immobilised ligand,1 µM,85
O=C(NCCCN1CCOCC1)c1ccc(Nc2ncc(Cl)c(-c3ccc(Cl)s3)n2)cc1,binding,competition with immobilised ligand,1 µM,42
O=C(NCC1CCOCC1)c1n[nH]cc1NC(=O)c1c(F)cccc1F,binding,competition with immobilised ligand,1 µM,83
CNCc1ccccc1-c1csc([C@H](C)Nc2nc(C)nc3cc(OC)c(OC)cc23)c1,cell-free assay,competition with immobilised ligand,1 µM,98
COc1ccnn2ncc(-c3ccnc(N(C)C)n3)c12,binding,,1 µM,100
CCN1CCN(Cc2ccc(C(=O)Nc3ccc(C)c(Oc4ccc5c(c4)CC(=O)N5)c3)cc2C(F)(F)F)CC1,binding,competition with immobilised ligand,1 µM,100
CNC(=O)Nc1ccc2c(c1)CC[C@@]21OC(=O)N(CC(=O)N(Cc2ccc(F)cc2)[C@@H](C)C(F)(F)F)C1=O,cell-free assay,competition with immobilised ligand,1 µM,84
CN(C)c1nccc(-c2cnn3ncccc23)n1,binding,,1 µM,100
CNC(=O)[C@@H]1CC[C@@H](n2c(-c3ccc4cnccc4c3)nc3ccc(C(=O)NCc4cccc(C(N)=O)c4)cc32)C1,binding,competition with immobilised ligand,1 µM,89
